Experimental data published in ChEMBL document CHEMBL1811853, “Design and evaluation of 3-aminopyrazolopyridinone kinase inhibitors inspired by the natural product indirubin” (Bioorg Med Chem, 2011).
≈ marks a conversion by molar mass, not a printed value.

Tests used:
[1] = biological target: T1, Tyrosine-protein kinase Lck (Homo sapiens, UniProt P06239); assay: Inhibition of LCK at 30 uM by microfluidic mobility shift assay
How it was run: (§1)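 Single-concentration screen, singlicate, 30 uM final (diluted from 1 mM DMSO solutions), fluorescently tagged peptide substrate appropriate to each kinase, ATP at apparent Km for each protein. Phosphorylated and unphosphorylated peptides separated electrophoretically; conversion is the phosphorylated peak area over the sum of both peaks. No-inhibitor and no-ATP controls; H89 reference on each plate.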
Target sequence in this assay (P06239 2-509 limits assumed): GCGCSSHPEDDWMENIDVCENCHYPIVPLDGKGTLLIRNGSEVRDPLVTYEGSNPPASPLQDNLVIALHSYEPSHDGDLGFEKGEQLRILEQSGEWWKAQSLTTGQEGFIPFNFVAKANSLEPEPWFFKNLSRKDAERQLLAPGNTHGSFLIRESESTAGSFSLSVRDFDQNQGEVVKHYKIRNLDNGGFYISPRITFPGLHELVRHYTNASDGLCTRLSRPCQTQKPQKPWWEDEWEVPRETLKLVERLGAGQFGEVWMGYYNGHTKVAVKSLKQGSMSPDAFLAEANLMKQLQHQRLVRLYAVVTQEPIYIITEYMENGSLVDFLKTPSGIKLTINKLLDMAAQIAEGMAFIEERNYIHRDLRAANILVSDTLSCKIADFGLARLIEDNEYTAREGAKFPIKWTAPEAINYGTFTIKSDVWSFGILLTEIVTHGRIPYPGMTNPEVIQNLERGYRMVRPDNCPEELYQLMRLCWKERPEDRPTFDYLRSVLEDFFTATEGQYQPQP

[2] = biological target: Ribosomal protein S6 kinase alpha-1 (Homo sapiens) (UniProt Q15418); assay: Inhibition of RSK1 at 30 uM by microfluidic mobility shift assay; how it was run: as §1
[3] = biological target: Mitogen-activated protein kinase 3 (Homo sapiens) (UniProt P27361); assay: Inhibition of ERK1 at 30 uM by microfluidic mobility shift assay; how it was run: as §1
Mitogen-activated protein kinase 3 (Homo sapiens), sequence (P27361 whole entry): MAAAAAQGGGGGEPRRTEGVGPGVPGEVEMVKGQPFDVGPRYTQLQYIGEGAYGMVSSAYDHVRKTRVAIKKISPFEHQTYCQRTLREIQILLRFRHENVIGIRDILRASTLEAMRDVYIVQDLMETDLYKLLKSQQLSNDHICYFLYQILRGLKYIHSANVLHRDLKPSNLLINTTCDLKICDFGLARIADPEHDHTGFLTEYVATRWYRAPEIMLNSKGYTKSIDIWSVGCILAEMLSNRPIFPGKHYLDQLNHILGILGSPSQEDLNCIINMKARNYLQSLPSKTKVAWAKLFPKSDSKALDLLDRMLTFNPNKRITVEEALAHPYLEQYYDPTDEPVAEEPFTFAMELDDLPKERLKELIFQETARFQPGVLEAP

[4] = biological target: Mitogen-activated protein kinase 1 (Homo sapiens) (UniProt P28482); assay: Inhibition of ERK2 at 30 uM by microfluidic mobility shift assay; how it was run: as §1
[5] = biological target: T2, Aurora kinase A (Homo sapiens) (UniProt O14965); assay: Inhibition of AurA at 30 uM by microfluidic mobility shift assay; how it was run: as §1
T2 sequence (whole entry): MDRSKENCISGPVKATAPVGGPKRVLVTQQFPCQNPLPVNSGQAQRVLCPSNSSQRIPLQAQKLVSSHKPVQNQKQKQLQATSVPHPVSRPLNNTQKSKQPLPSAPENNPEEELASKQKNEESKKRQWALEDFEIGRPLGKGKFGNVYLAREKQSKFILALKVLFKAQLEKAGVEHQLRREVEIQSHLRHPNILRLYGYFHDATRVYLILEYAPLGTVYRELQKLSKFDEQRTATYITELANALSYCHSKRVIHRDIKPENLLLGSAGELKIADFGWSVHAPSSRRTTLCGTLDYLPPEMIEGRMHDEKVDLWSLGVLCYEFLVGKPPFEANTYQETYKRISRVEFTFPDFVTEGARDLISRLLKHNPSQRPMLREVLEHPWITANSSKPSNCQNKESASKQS

[6] = Aqueous solubility of the compound by HPLC analysis; assay type: physicochemical; conditions: water
How it was run: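 Solubility determined by HPLC measurement of the concentration in saturated aqueous solutions of the compounds.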

[7] = biological target: RAC-beta serine/threonine-protein kinase (Homo sapiens) (UniProt P31751); assay: Inhibition of AKT2 at 30 uM by microfluidic mobility shift assay; how it was run: as §1
RAC-beta serine/threonine-protein kinase (Homo sapiens), sequence (P31751 whole entry): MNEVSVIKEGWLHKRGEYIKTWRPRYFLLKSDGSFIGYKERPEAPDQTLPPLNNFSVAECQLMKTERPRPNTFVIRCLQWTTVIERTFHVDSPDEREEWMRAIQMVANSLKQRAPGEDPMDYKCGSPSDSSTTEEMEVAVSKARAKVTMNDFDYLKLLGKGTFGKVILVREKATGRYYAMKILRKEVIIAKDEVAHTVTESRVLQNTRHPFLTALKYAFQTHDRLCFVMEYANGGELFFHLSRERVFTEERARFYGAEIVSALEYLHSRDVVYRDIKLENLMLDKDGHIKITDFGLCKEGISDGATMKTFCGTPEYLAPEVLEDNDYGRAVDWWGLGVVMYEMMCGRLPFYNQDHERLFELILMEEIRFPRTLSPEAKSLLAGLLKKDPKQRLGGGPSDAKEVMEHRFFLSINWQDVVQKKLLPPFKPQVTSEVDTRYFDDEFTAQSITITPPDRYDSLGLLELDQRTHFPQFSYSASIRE

[8] = biological target: RAC-alpha serine/threonine-protein kinase (Homo sapiens) (UniProt P31749); assay: Inhibition of AKT1 at 30 uM by microfluidic mobility shift assay; how it was run: as §1
RAC-alpha serine/threonine-protein kinase (Homo sapiens), sequence (P31749 whole entry): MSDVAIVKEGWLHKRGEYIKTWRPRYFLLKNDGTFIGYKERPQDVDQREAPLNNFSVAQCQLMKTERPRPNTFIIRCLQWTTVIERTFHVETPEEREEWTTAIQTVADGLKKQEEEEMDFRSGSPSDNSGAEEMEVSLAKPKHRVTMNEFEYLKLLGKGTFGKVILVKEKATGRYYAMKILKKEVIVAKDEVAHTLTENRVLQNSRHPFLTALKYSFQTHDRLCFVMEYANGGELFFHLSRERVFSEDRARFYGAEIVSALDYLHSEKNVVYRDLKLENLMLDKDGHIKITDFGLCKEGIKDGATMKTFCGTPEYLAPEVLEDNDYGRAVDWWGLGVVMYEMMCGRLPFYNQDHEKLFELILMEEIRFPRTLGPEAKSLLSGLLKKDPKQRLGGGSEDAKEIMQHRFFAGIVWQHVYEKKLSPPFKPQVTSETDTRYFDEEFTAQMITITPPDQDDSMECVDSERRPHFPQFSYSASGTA

[9] = biological target: T3, Protein kinase C zeta type (Homo sapiens) (UniProt Q05513); assay: Inhibition of PKCz at 30 uM by microfluidic mobility shift assay; how it was run: as §1
T3 sequence (whole entry): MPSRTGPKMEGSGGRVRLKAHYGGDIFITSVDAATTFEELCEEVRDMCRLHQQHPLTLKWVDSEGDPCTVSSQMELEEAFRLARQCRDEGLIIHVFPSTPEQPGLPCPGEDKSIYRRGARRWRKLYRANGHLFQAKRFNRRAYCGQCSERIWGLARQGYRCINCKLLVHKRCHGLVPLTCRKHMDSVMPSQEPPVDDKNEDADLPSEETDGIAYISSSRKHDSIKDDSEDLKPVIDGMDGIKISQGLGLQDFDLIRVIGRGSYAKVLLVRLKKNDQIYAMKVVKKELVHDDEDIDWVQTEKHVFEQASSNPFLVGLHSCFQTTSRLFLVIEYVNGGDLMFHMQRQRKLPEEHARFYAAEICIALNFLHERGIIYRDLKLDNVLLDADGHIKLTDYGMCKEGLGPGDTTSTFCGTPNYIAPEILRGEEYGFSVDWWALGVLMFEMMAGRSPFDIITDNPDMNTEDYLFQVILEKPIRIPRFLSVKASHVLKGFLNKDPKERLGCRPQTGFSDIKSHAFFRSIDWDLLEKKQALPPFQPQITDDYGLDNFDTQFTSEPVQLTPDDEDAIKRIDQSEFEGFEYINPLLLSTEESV

[10] = biological target: T4, Mitogen-activated protein kinase 14 (Homo sapiens, UniProt Q16539); assay: Inhibition of p38alpha at 30 uM by microfluidic mobility shift assay; how it was run: as §1
T4 sequence (Q16539 whole entry): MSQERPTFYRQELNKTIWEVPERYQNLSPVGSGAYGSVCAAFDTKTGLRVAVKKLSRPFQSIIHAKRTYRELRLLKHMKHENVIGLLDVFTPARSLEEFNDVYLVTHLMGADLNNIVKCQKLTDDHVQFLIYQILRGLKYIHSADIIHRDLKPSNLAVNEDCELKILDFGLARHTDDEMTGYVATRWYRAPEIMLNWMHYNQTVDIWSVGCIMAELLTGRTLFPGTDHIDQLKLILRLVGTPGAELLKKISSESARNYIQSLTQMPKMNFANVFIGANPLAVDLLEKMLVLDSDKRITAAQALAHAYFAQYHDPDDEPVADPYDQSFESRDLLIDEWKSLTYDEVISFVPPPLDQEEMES

[11] = biological target: T5, Serine/threonine-protein kinase D2 (Homo sapiens) (UniProt Q9BZL6); assay: Inhibition of PKD2 at 30 uM by microfluidic mobility shift assay; how it was run: as §1
T5 sequence (whole entry): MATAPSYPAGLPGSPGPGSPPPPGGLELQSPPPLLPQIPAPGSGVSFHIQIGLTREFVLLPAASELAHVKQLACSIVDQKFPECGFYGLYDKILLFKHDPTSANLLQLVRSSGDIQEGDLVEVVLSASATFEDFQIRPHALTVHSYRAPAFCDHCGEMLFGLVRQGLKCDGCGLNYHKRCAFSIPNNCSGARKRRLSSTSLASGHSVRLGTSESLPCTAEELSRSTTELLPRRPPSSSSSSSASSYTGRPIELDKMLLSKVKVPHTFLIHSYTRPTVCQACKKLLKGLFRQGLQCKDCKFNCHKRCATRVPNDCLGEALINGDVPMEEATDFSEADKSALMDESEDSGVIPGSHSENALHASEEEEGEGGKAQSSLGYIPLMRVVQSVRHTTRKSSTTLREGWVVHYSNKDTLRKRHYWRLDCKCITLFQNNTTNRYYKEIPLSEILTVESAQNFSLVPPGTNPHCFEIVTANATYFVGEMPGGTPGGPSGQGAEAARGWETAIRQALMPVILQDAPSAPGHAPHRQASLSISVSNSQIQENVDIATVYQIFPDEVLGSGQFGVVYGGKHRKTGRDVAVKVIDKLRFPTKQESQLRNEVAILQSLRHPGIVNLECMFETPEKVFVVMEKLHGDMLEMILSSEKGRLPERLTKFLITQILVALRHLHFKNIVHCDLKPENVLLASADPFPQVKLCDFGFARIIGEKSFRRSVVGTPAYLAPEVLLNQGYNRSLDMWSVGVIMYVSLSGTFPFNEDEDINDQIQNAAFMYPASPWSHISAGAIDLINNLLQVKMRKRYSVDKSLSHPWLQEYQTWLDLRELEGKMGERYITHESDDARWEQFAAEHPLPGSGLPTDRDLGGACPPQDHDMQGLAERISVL

[12] = biological target: T6, Tyrosine-protein kinase Lyn (Homo sapiens, UniProt P07948); assay: Inhibition of LYN at 30 uM by microfluidic mobility shift assay; how it was run: as §1
[13] = biological target: T7, MAP kinase-activated protein kinase 5 (Homo sapiens) (UniProt Q8IW41); assay: Inhibition of PRAK1 at 30 uM by microfluidic mobility shift assay; how it was run: as §1
T7 sequence (whole entry): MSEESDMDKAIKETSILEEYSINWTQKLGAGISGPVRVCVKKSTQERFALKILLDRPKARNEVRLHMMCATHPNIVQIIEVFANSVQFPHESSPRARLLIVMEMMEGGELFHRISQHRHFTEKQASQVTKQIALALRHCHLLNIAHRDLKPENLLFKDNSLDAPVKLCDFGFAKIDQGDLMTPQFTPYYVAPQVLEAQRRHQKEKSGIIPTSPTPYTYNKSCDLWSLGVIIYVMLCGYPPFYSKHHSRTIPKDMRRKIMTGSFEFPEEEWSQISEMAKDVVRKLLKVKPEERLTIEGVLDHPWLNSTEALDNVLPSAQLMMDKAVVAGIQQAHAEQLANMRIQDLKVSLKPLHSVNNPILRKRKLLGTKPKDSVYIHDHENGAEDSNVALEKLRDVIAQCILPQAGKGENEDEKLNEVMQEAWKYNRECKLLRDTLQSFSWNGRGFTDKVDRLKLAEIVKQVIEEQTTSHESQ

[14] = biological target: Ribosomal protein S6 kinase alpha-5 (Homo sapiens) (UniProt O75582); assay: Inhibition of MSK1 at 30 uM by microfluidic mobility shift assay; how it was run: as §1
[15] = biological target: T8, Tyrosine-protein kinase Fyn (Homo sapiens, UniProt P06241); assay: Inhibition of FYN at 30 uM by microfluidic mobility shift assay; how it was run: as §1
Target sequence in this assay (P06241 2-537 limits assumed): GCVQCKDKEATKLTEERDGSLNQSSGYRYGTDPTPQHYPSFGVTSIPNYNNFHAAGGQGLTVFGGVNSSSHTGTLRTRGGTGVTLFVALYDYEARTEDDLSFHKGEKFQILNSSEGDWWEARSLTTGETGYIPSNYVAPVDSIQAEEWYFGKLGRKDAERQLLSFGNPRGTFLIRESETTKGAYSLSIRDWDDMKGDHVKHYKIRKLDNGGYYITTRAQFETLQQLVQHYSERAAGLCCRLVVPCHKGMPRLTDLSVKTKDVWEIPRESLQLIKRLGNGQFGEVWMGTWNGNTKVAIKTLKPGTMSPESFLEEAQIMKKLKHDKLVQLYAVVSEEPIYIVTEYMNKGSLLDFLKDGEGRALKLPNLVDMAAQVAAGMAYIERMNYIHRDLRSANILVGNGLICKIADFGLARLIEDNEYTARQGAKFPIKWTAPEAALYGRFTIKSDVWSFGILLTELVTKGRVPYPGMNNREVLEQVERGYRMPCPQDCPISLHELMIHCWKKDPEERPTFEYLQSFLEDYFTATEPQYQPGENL

[16] = biological target: Glycogen synthase kinase-3 beta (Homo sapiens) (UniProt P49841); assay: Inhibition of GSK3B at 30 uM by microfluidic mobility shift assay; how it was run: as §1
[17] = biological target: T9, Proto-oncogene tyrosine-protein kinase Src (Homo sapiens, UniProt P12931); assay: Inhibition of SRC at 30 uM by microfluidic mobility shift assay; how it was run: as §1
T9 sequence (P12931 2-536 limits assumed): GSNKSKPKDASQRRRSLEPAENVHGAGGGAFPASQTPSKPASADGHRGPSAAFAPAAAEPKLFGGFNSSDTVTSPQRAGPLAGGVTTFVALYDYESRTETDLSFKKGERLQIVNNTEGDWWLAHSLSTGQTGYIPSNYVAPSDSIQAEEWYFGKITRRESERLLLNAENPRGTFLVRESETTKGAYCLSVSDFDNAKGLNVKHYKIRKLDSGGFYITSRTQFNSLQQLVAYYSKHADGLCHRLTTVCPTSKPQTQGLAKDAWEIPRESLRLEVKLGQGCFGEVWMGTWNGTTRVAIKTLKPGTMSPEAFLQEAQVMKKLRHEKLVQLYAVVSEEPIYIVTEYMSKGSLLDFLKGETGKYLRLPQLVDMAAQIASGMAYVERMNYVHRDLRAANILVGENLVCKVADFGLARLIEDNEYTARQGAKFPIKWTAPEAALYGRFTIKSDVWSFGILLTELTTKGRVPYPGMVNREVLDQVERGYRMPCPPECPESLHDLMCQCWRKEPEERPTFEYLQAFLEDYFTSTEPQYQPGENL

[18] = biological target: Serine/threonine-protein kinase Chk2 (Homo sapiens, UniProt O96017); assay: Inhibition of CHK2 at 30 uM by microfluidic mobility shift assay; how it was run: as §1
[19] = biological target: Insulin receptor (Homo sapiens) (UniProt P06213); assay: Inhibition of INSR at 30 uM by microfluidic mobility shift assay; how it was run: as §1
[20] = biological target: T10, Tyrosine-protein kinase ABL1 (Homo sapiens, UniProt P00519); assay: Inhibition of ABL at 30 uM by microfluidic mobility shift assay; how it was run: as §1
T10 sequence (P00519 whole entry): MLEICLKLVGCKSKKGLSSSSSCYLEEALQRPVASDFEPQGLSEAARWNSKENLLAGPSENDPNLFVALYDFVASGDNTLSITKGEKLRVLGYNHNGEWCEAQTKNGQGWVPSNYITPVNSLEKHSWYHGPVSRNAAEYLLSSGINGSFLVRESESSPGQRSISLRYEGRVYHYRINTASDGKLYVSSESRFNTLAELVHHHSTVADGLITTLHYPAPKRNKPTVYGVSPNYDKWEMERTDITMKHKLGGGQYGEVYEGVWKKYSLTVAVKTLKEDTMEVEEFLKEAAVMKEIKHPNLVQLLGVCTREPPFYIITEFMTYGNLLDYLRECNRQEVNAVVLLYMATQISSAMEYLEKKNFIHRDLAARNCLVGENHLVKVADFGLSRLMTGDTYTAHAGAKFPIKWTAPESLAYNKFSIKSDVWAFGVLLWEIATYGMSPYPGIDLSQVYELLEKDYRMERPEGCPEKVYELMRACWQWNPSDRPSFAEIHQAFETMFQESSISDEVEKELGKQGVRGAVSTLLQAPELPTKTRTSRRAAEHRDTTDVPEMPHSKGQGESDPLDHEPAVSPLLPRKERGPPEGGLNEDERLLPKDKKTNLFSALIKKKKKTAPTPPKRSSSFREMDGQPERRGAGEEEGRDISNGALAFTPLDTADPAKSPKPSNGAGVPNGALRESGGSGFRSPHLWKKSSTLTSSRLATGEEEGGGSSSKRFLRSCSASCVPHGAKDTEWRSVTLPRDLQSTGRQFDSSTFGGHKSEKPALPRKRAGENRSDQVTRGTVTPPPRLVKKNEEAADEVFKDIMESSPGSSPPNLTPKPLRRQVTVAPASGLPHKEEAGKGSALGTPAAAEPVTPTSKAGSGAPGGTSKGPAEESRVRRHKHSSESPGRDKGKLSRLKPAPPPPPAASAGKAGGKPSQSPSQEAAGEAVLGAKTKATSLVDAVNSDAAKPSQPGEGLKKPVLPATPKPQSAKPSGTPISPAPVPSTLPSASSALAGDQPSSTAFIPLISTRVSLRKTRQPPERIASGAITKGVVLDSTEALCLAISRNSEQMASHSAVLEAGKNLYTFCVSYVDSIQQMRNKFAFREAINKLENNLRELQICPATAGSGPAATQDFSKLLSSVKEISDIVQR

[21] = biological target: MAP kinase-activated protein kinase 2 (Homo sapiens, UniProt P49137); assay: Inhibition of MAPKAPK2 at 30 uM by microfluidic mobility shift assay; how it was run: as §1
MAP kinase-activated protein kinase 2, sequence (P49137 whole entry, looked up): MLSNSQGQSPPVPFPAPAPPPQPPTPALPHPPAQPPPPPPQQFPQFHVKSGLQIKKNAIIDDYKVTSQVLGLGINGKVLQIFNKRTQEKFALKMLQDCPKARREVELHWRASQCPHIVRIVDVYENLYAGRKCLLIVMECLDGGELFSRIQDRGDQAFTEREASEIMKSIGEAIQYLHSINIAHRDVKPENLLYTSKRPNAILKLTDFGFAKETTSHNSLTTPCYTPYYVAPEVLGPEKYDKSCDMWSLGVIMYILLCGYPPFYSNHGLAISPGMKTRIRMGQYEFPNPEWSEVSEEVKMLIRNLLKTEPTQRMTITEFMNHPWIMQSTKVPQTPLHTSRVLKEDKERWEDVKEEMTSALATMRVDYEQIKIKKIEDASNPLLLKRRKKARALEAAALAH

[22] = biological target: T9, Proto-oncogene tyrosine-protein kinase Src; assay: Inhibition of SRC by microfluidic mobility shift assay
How it was run: (§2)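 IC50 determined in the mobility shift format: a fluorescently tagged peptide substrate appropriate to each kinase, ATP at its apparent Km for each protein, and electrophoretic separation of phospho and unphosphorylated peptide. Percent conversion is the ratio of the phosphopeptide peak area to the total peak area. Controls were no inhibitor and no ATP.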

[23] = biological target: T1, Tyrosine-protein kinase Lck; assay: Inhibition of LCK by microfluidic mobility shift assay; how it was run: as §2
[24] = biological target: T6, Tyrosine-protein kinase Lyn; assay: Inhibition of LYN by microfluidic mobility shift assay; how it was run: as §2
MCF7 = assay: Growth inhibition of human MCF7 cells at 0.039 uM; assay type: functional; conditions: read-out: GI
[25] = biological target: T8, Tyrosine-protein kinase Fyn; assay: Inhibition of FYN by microfluidic mobility shift assay; how it was run: as §2
[26] = biological target: T4, Mitogen-activated protein kinase 14; assay: Inhibition of p38alpha by microfluidic mobility shift assay; how it was run: as §2
[27] = biological target: T10, Tyrosine-protein kinase ABL1; assay: Inhibition of ABL by microfluidic mobility shift assay; how it was run: as §2
[28] = Inhibition of PKA at 30 uM by microfluidic mobility shift assay; how it was run: as §1
[29] = biological target: T11, Serine/threonine-protein kinase Chk1 (Homo sapiens) (UniProt O14757); assay: Inhibition of CHK1 at 30 uM by microfluidic mobility shift assay; how it was run: as §1
T11 sequence (whole entry): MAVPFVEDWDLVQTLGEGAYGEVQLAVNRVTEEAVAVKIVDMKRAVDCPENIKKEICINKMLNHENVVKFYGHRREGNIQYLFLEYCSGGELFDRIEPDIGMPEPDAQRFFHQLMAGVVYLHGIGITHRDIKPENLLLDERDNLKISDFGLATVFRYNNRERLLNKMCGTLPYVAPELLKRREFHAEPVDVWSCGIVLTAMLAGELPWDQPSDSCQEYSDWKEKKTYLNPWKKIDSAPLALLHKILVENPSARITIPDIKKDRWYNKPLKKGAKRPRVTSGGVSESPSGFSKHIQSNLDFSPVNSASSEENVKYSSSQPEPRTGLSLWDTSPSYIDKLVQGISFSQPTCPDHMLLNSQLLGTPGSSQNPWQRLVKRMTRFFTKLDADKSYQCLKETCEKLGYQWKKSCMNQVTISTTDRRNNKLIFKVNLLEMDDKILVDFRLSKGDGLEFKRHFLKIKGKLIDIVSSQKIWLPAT

inhibition [1] [%] | inhibition [2] [%] | inhibition [3] [%] | inhibition [4] [%] | inhibition [5] [%] | solubility [6] [µg/mL] | inhibition [7] [%] | inhibition [8] [%] | inhibition [10] [%] | inhibition [11] [%] | inhibition [12] [%] | inhibition [13] [%] | inhibition [14] [%] | inhibition [15] [%] | inhibition [16] [%] | inhibition [17] [%] | inhibition [18] [%] | inhibition [19] [%] | inhibition [20] [%] | inhibition [21] [%] | Structure (SMILES) | other results
73 | -2 | 14 | 8 | 4 | 7 (≈ 22.1 µM) | 4 | -8 | 78 | -3 | 71 | 6 | 2 | 62 | 16 | 71 | -1 | 10 | 42 | 9 | Cc1[nH]c(=O)c2c(N)n(-c3ccccc3)nc2c1-c1ccccc1 | inhibition [9]: 26%
90 | 38 | 20 | 12 | 61 | < 1 | -1 | -2 | 79 | 23 | 96 | 22 | 13 | 96 | 29 | 98 | -8 | 2 | 96 | 2 | Nc1c2c(=O)[nH]c(-c3ccccc3)cc2nn1-c1ccccc1 | IC50 [22]: 0.87 µM; IC50 [23]: 4.8 µM; IC50 [24]: 1.4 µM; inhibition of growth at 0.039 µM (MCF7): 35%; IC50 [25]: 1.3 µM; IC50 [26]: 8.7 µM; IC50 [27]: 1.5 µM; inhibition [28]: -10%
11 | 2 | 9 | 4 | 33 | 259 (≈ 1150 µM) | 6 | 4 | 0 | 5 | 7 | 5 | 4 | 8 | 17 | 7 | 5 | 9 | 10 | 7 | Cn1nc(N)c2cnc(-c3ccccc3)cc21 | inhibition [29]: 1%; inhibition [28]: 1%
24 |  | 7 | 7 | 6 | 69 (≈ 287 µM) | 1 | 5 | 26 | -1 | 9 | 5 | 4 | 22 | 9 | 26 | -4 | 4 | 20 | -4 | Cc1cc2nn(-c3ccccc3)c(N)c2c(=O)[nH]1 | inhibition [29]: -9%; inhibition [28]: -8%
